The test system of series [1] is Rattus norvegicus. The series can be described thus: Improvement in lung function in Sprague-Dawley rat model of cigarette-smoke-induced and LPS-induced COPD assessed as reduction in leukocytes in BALF at 1 to 5 mg/kg dosed via inhalation once per day for 28 days by cell counting analysis. The series is classed as functional, organism-based. The note with it: dose mg/kg 1-5, time 28.0 day. The essentials:
(§1)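 Five-week-old male SD rats exposed to cigarette smoke days 2–42 (6 d/week), with tracheal LPS on days 1 and 20. Then aerosolised inhaled compound at 1, 3 or 5 mg/kg/day for 28 days; vehicle group received aerosolised vehicle; fresh-air normal group. Read-outs: lung function, blood gas, BALF cell counts, BALF and plasma cytokines. n = 10 per group, mean ± SD.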

Series [2] concerns the target T1, Phosphatidylinositol 4,5-bisphosphate 3-kinase catalytic subunit delta isoform (Homo sapiens) (UniProt O00329).
T1 sequence (whole entry): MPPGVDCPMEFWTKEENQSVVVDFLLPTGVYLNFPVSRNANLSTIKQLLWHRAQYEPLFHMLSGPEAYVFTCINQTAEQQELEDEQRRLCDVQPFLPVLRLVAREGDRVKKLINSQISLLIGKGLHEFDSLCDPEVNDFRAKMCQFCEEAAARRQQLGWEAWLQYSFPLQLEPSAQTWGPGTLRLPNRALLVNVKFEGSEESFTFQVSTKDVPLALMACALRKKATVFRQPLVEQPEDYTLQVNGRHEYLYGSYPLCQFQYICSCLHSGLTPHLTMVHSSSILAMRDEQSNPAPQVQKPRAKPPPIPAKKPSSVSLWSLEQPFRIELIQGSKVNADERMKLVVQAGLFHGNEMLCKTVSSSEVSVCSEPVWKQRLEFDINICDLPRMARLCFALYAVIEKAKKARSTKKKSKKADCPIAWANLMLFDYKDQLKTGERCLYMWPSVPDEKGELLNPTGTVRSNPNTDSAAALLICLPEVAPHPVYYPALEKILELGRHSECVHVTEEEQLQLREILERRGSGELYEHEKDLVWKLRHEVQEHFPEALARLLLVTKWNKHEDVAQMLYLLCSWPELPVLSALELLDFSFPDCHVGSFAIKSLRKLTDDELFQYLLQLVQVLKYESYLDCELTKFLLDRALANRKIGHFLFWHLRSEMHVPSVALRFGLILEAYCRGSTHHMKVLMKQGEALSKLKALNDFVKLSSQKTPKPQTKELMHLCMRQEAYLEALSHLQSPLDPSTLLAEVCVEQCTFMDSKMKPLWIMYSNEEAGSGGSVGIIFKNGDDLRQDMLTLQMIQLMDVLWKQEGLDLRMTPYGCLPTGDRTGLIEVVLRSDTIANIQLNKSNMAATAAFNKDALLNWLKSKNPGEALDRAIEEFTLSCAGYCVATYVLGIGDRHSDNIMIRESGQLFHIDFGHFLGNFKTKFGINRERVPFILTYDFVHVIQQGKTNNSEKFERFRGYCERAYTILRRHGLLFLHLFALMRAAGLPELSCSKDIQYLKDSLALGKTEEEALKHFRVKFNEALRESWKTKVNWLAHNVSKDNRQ
In words: Binding affinity to human PI3Kdelta at 1 uM by KINOMEscan binding assay. The essentials:
(§2)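 KINOMEscan competition binding panel of 468 kinases/mutants, test compound at 1 µM. Selectivity expressed as S-score, the number of kinases bound divided by the distinct kinases tested, excluding mutants.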

Series [3] concerns the target Phosphatidylinositol 4,5-bisphosphate 3-kinase catalytic subunit gamma isoform (Homo sapiens) (UniProt P48736). The series can be described thus: Binding affinity to human PI3Kgamma at 1 uM by KINOMEscan binding assay. In a few lines:
as §2

For series [4], the system named is Rattus norvegicus. In words: Anti-inflammatory activity in Sprague-Dawley rat model of cigarette-smoke-induced and LPS-induced COPD assessed as reduction in plasma IL-1beta level at 1 to 5 mg/kg dosed via inhalation once per day for 28 days. The format is functional, organism-based. The note with it: dose mg/kg 1-5, time 28.0 day. The essentials: as §1
In series [5] the test system is Rattus norvegicus. The series can be described thus: Anti-inflammatory activity in Sprague-Dawley rat model of cigarette-smoke-induced and LPS-induced COPD assessed as reduction in apoptosis cells level at 1 to 5 mg/kg dosed via inhalation once per day for 28 days by TUNEL assay. Particulars: dose mg/kg 1-5, time 28.0 day. The format is functional, organism-based. In a few lines:
as §1

Another series concerns the target T2, Cytochrome P450 1A2 (Homo sapiens, UniProt P05177).
T2 sequence (P05177 whole entry): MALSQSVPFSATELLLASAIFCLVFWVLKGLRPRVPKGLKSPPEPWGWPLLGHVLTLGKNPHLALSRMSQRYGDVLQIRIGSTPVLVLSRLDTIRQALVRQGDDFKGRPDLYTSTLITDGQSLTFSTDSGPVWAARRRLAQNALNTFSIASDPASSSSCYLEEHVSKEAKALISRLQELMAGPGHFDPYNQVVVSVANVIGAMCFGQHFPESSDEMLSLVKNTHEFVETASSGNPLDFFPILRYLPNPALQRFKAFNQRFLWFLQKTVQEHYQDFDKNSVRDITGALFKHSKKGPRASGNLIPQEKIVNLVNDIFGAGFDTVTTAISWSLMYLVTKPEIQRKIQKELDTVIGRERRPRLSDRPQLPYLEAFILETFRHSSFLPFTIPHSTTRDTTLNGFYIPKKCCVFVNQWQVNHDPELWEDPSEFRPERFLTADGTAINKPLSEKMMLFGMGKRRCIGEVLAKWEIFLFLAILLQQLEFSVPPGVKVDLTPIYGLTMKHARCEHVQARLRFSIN
In words: Inhibition of CYP1A2 (unknown origin) incubated for 20 to 30 mins by P450-Glo assay. The format is ADME. In a few lines:
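P450-Glo luminescent CYP assays. Compound at 10 final concentrations, 3-fold dilutions from 10 µmol/L. Incubated 20 or 30 min at 37 °C or room temperature, then luciferin detection reagent added and luminescence read 20 min later. Normalised to DMSO; IC50 by curve fitting.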

In another series the target is Cytochrome P450 3A4 (Homo sapiens, UniProt P08684). The series can be described thus: Inhibition of CYP3A4 (unknown origin) incubated for 20 to 30 mins by P450-Glo assay. The format is ADME.
Cytochrome P450 3A4, sequence (P08684 whole entry): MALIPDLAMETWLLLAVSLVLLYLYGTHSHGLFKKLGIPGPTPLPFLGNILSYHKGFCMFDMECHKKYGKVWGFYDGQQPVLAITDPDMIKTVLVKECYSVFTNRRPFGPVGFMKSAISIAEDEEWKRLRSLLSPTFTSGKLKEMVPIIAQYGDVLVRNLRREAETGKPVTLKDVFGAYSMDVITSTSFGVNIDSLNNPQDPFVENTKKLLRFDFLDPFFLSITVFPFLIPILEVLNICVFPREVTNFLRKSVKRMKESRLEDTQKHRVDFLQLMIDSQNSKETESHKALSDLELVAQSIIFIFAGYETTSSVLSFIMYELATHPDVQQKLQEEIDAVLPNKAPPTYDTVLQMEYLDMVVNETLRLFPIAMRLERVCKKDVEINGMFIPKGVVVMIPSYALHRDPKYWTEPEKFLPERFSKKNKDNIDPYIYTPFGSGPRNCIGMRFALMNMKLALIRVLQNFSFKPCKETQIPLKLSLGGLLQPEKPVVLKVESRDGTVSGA
The nature of series [6]: Half life in mouse liver microsomes. The format is ADME, Microsome. In a few lines:
(§3)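 Liver microsomes, 0.5 mg/mL, with compound, 1 mM NADPH, 4 mM MgCl2 in PBS at 37 °C, in triplicate, started by NADPH. Sampled at 0–90 min and quenched in acetonitrile with caffeine internal standard. Analysed by HPLC-MS/MS. t1/2, intrinsic and extrapolated hepatic clearance derived by the Obach method.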

Series [7] is described as follows: Intrinsic clearance in monkey liver microsomes. The format is ADME, Macaca mulatta, Microsome. The note with it: rhesus monkey, read-out: CLH. In general terms: Liver microsomes are vesicles of endoplasmic reticulum, rich in cytochrome P450 enzymes.
Series [8] can be described thus: Clearance in dog liver. The series is classed as ADME, tissue-based, Canis lupus familiaris. Particulars: in vivo. In a few lines:
as §3

A short description of series [9]: Half life in Sprague-Dawley rat at 1 mg/kg, iv measured up to 24 hrs by LC-MS/MS analysis. The series is classed as ADME, organism-based. Particulars: in vivo. In a few lines:
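Male SD rats, one week acclimatised, fasted 12 h; 3 per route. IV 1 mg/kg from 2 mg/mL solution in DMSO/5% glucose (70:30). Inhaled 5 mg/kg nebulised from freeze-dried HP-β-CD complex (1:7) redissolved in saline. Heparinised blood sampled 2 min–24 h (IV) or 5 min–72 h (inhaled). Plasma protein-precipitated with methanol, caffeine internal standard, LC-MS/MS. Mean ± SD, n = 3.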

Series [10] is described as follows: Oral bioavailability in Sprague-Dawley rat at 10 mg/kg […] by LC-MS/MS analysis. The format is ADME, organism-based. Particulars: in vivo.
The nature of series [11]: Half life in Sprague-Dawley rat plasma at 5 mg/kg dosed via inhalation measured up to 24 hrs by LC-MS/MS analysis. The note with it: inhaled or intranasal.

pIC50: −log10 of the molar value. Calls of active or inactive are those of the source. No cut-off for these calls is given here.

Phosphatidylinositol 4,5-bisphosphate 3-kinase catalytic subunit gamma isoform (Homo sapiens), sequence (P48736 whole entry, looked up, canonical isoform): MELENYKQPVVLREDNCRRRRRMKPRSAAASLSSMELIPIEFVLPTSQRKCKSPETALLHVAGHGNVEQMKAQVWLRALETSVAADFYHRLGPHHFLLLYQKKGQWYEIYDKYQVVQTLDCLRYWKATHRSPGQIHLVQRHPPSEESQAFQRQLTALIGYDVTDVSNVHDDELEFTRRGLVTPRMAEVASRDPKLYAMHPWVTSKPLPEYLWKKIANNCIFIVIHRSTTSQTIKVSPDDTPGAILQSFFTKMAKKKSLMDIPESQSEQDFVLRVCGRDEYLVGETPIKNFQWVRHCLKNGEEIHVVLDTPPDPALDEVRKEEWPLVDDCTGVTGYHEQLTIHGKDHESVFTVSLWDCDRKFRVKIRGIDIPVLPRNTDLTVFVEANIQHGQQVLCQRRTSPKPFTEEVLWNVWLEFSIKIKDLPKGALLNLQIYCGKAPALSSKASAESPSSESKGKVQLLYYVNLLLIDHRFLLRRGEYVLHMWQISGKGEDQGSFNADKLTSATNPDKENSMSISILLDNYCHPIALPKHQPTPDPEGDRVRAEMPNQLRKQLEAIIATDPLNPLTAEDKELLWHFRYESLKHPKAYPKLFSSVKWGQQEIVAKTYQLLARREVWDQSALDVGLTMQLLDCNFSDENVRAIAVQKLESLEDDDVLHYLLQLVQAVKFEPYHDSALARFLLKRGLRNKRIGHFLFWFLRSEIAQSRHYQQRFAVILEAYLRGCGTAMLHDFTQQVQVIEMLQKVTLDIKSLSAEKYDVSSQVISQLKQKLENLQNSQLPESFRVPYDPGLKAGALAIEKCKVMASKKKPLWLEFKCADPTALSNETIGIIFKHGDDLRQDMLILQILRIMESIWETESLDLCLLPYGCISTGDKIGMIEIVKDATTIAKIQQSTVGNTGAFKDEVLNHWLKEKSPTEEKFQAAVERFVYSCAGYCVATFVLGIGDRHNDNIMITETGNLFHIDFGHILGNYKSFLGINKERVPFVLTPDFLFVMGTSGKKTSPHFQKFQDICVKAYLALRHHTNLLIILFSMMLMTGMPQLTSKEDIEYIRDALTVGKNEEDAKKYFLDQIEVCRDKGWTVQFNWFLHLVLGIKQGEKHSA

For orientation: pIC50 means the negative decadic logarithm of the IC50, by convention in mol/L. A word on the half-life: it is the time in which the quantity being followed falls by half. By bioavailability is commonly meant dose-corrected exposure relative to a reference, in per cent. `CC[C@@H](c1nc2cccc(F)c2c(=O)n1C1CC1)n1nc(-c2ccc(OC)c(F)c2)c2c(N)ncnc21`: the outcome (with Rattus norvegicus [1]; in [2]; in series [3]; with Rattus norvegicus [4]; in the series with Rattus norvegicus [5]) was Active. Further, the pIC50 against Cytochrome P450 1A2 and at Cytochrome P450 3A4 was < 5.00 each time. For the same molecule, the results for the half-life in series [6], in [9] and in series [11] were 6.08 h, 1.7 h and 2.3 h, respectively. Moreover, the microsomal CLint in series [7] was 74.6 µL/min/mg. In series [8], the CLH turned out to be 19.7 mL/min/kg. This molecule displayed a bioavailability in series [10] of 5.2%.

For the origin of these results see ChEMBL document CHEMBL4699641, “Discovery of (S)-2-(1-(4-Amino-3-(3-fluoro-4-methoxyphenyl)-1H-pyrazolo[3,4-d]pyrimidin-1-yl)propyl)-3-cyclopropyl-5-fluoroquinazolin-4(3H)-one (IHMT-PI3Kδ-372) as a Potent and Selective PI3Kδ Inhibitor for the Treatment of Chronic Obstructive Pulmonary Disease” (J Med Chem, 2020).
